Compound activity (PubChem BioAssay)
Hits are enriched below; roughly 3.7% of the tested compounds scored in any of these assays.
KCNK9 inh = KCNK9 potassium channel inhibitors, primary screen, HEK293 cells, thallium flux | Potassium channel subfamily K member 9 (Homo sapiens), Q9NPC2 | FluxOR thallium flux fluorescence; stronger effect = lower value | B-score at 10 µM | 1.2% of 310,000 active;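 active = ratio B-score over 3 SD below the library mean, with starting fluorescence within 5 SD of its mean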;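 also: negative B-score means less thallium flux so channel inhibition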
KCNQ1 block = inhibitors of human KCNQ1 channel, primary screen, cell-based, thallium flux, high-throughput; 1.3% of 310,000 active; B-score at 10 µM; CHO-K1 KCNQ1, FluxOR thallium flux fluorescence; stronger effect = higher value; AID 2642, 2010; Potassium voltage-gated channel subfamily KQT member 1 (Homo sapiens), P51787;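 active = compounds whose thallium flux B-score, printed positive for inhibition, exceeds three library SD while starting fluorescence stays within three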;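 also: channel opened by potassium depolarization with thallium stimulus after 20 min compound exposure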
Target sequence (P51787 whole entry, looked up): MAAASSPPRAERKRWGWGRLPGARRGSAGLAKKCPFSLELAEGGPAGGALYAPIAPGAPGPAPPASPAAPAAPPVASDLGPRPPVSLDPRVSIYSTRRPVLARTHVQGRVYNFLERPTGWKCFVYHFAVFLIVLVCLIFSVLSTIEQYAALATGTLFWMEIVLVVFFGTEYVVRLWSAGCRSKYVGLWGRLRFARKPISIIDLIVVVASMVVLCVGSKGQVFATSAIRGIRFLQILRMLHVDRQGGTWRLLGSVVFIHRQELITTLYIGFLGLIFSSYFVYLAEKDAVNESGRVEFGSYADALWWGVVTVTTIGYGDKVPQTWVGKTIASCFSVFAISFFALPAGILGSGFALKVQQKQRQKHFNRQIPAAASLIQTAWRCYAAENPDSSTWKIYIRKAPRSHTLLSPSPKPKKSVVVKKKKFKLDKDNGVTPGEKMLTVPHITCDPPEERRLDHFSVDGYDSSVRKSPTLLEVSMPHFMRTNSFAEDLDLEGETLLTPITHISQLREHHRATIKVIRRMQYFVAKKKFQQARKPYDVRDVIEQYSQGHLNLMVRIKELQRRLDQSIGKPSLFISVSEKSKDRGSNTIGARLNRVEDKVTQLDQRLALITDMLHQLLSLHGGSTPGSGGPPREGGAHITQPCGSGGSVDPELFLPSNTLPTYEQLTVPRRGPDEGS
hERG protect = hERG rescue from dofetilide block, primary screen, cell-based, CHO-hERG, FluxOR thallium flux, dofetilide IC70; dofetilide IC70 present; activation (rescue from dofetilide block), less the hit threshold, % at 10 µM; 0.51% of 310,000 active; Voltage-gated inwardly rectifying potassium channel KCNH2 (Homo sapiens), Q12809;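 active = activation above the mean of controls blocked by dofetilide plus 5 SD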;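 also: thallium influx through hERG after potassium depolarization seen as dye fluorescence rise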
Kir21 block = inhibitors of mouse Kir2.1 inward-rectifier potassium channel. AID 1672, 2009. B-score at 10 µM. 0.85% of 310,000 active. HEK293-Kir2.1, FluxOR thallium flux fluorescence; stronger effect = lower value;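 active = fluorescence ratio B-score at or below minus 3 SD of library scores, with starting-brightness B-score within 2 SD, cut at about -4.2 in these data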;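 also: channel flux triggered by added potassium and thallium sulfate stimulus; B-score of peak minus minimum fluorescence over baseline after thallium stimulus; more negative B-score means stronger Kir2.1 block with less thallium influx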
KCNQ1 act = potentiators or activators of KCNQ1 channel, primary screen, cell-based, thallium flux, high-throughput. AID 2648, 2010. B-score at 10 µM. 0.35% of 310,000 active. Potassium voltage-gated channel subfamily KQT member 1 (Homo sapiens), P51787. CHO-K1 KCNQ1, thallium flux FluxOR fluorescence; stronger effect = higher value;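 active = fluorescence ratio B-score, a plate-corrected score, at least three library SD, with initial intensity B-score within 5 SD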
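Assay system: CHO-K1 cells stably expressing KCNQ1; Medium: assay buffer with matched DMSO; Also added: K+/Tl+ depolarizing stimulus; Dosing: single dose; Timing: dye 90 min, compound 20 min, room temperature; Measured by: kinetic FluxOR thallium fluorescence, 10-s 1-Hz baseline, 110-s post-stimulus read; Read-out: peak-minus-minimum fluorescence over initial fluorescence, negative-control normalized, B-scored.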
KCNK3 block = human KCNK3 channel inhibitors, primary screen, CHO cells, FluxOR thallium flux, B-score; Potassium channel subfamily K member 3 (Homo sapiens), O14649; FluxOR fluorescence; stronger effect = lower value; B-score at 10 µM; 0.84% of 340,000 active; AID 602410, 2012;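 active = B-score under library mean minus 4 SD, starting fluorescence ratio at most library mean plus 5 SD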;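 also: more negative B-score means stronger inhibition of thallium flux through KCNK3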
KCNK9 block conf = KCNK9 potassium channel inhibitors, confirmation, HEK293 cells, thallium flux, duplicate; shares compounds with KCNK9 inh; FluxOR thallium flux fluorescence; AID 492992, 2010; inhibition, % at 10 µM; 43% of 4,900 active;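 active = thallium signal inhibited by more than 5 SD of the compound-free buffer control wells, on both duplicate plates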;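 also: 0% = assay buffer control wells without compound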
Kir21 sel = mouse Kir2.1 channel inhibition, confirmation, selectivity assay for KCNK9 modulator project, cell-based, HEK293, thallium flux; 4% of 4,900 active; AID 492993, 2010; shares compounds with KCNK9 inh; inhibition, % at 10 µM; Kir2.1 cells, FluxOR thallium flux fluorescence;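 active = thallium signal drop more than 5 SD beyond the mean of the no-compound control wells, seen in both duplicate plates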;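 also: signal is fluorescence rise after thallium addition divided by baseline fluorescence; plate controls were assay buffer only for no effect and full block by chlorpromazine control for full effect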
KCNK9 uninduced = thallium flux in non-induced HEK293 cells, confirmation, counter-screen for KCNK9 inhibitor project, cell-based, second counter screen, non-induced KCNK9-HEK293; shares compounds with KCNK9 inh; FluxOR thallium flux; inhibition, % at 10 µM; 40% of 4,900 active; AID 492997, 2010;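 active = thallium signal drop beyond 5 SD of the untreated control mean, on both duplicate plates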;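 also: plate controls were buffer only IC0 wells for no effect and SID17386958 at its maximal inhibitory level for full effect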
Active calls of the source: *; i = inactive; . = no result shown.

SMILES	KCNK9 inh	KCNQ1 block	hERG protect	Kir21 block	KCNQ1 act	KCNK3 block	KCNK9 block conf	Kir21 sel	KCNK9 uninduced
C=C(CN(C)C)C(=O)c1cc(C)ccc1C	.	.	.	.	.	i	.	.	.
CC(CCc1ccccc1)NC(=O)CN1C(=O)NC2(CCCCC2)C1=O (stereo unspecified)	i	i	-13	-0.3	i	i	.	.	.
CC1=C(C(=O)Nc2ccccc2C)C(c2ccc(C)o2)N2C(=O)CSC2=N1 (stereo unspecified)	-8.3*	i	-6	-0.36	i	i	38%*	i	51%*
CSc1ccc(C(=O)C2CCCN(Cc3ccc(N4CCNC4=O)cc3)C2)cc1 (stereo unspecified)	i	i	-6	-1.8	i	i	.	.	.
Cc1cccc(CSc2nnc3c(n2)[nH]c2ccccc23)c1	i	i	-7	-0.4	i	i	.	.	.
O=C(N/N=C/c1cn(-c2ccccc2)nc1-c1cc2ccccc2o1)c1ccncc1	i	i	-7	0	i	i	.	.	.
O=S(=O)(c1ccc(Oc2ccc(Br)cc2)cc1)N1CCOCC1	i	i	-13	0.43	i	i	i	i	i
COc1cc(OC)nc(Oc2ccccc2C(=O)Oc2cccc(C)c2)n1	-9.5*	i	0	-0.27	i	i	34%*	i	36%*
Cc1ccc(C2(c3ccccc3)NC(=O)N(CC(=O)NCc3ccco3)C2=O)cc1C (stereo unspecified)	.	.	.	.	.	i	.	.	.
Cc1noc(NC(=O)c2ccc(Cl)cc2)c1Cl	i	i	-5	0.05	i	i	.	.	.
NC(=O)COC(=O)c1ccc(Cl)c(S(=O)(=O)N(Cc2ccccc2)c2ccc(Cl)cc2)c1	i	i	-8	0.24	i	i	.	.	.
CC(C)Oc1cccc(C(=O)C2CCCN(Cc3cnc(N4CCCC4)s3)C2)c1 (stereo unspecified)	i	i	-4	-0.03	i	i	i	i	i
O=C(O)CNC(=O)c1ccc(Oc2c(F)c(F)c(Oc3ccc(C(=O)NCC(=O)O)cc3)c(F)c2F)cc1	i	i	0	-0.23	i	i	.	.	.
COc1cc(NC(=O)C(=O)NNC(=O)C2CCCCC2)c(OC)cc1Cl	i	i	2	0.25	i	i	.	.	.
CCCNC(=O)c1onc(CSc2ccc(Cl)cc2)c1C(=O)NCC1CC1	i	i	-10	1.2	i	i	i	i	i
O=S(=O)(c1ccc(OC(F)(F)F)cc1)N1CCCC(c2ccccc2)C1 (stereo unspecified)	-11*	i	-3	0.48	i	i	i	i	i
CC(C)CC1Nc2ncnc(N3CCCCC3)c2N(Cc2ccc(Br)cc2)C1=O (stereo unspecified)	-14*	i	-13	-0.53	i	i	76%*	i	50%*
Cc1ccc(NC(=O)C2CC(O)CN2C(=O)OCc2ccccc2)c(C)c1 (stereo unspecified)	i	i	-6	1.1	i	i	.	.	.
O=C(Nc1cccc(C(=O)N2CCCC2)c1)C1CC1	.	.	.	.	.	i	.	.	.
CC(=O)Nc1cc2c(cc1NC(=O)Cn1nc(-c3ccc4c(c3)OCCO4)ccc1=O)OCCO2	i	i	-5	-0.57	i	i	.	.	.
COC(=O)C1=C(C)N=C2SC(C#N)=C(N)N2C1c1cc(OC)c(OC)c(OC)c1 (stereo unspecified)	i	i	-5	0.39	i	i	.	.	.
Cc1ccc(C)c(C(=O)COC(=O)C2CCN(c3ccc(C(F)(F)F)cn3)CC2)c1	i	i	-11	1.5	i	i	i	i	i
O=C1c2ccccc2C(Nc2ccc(F)c(Cl)c2)N1c1ccccn1 (stereo unspecified)	i	i	-8	0.58	i	i	.	.	.
COCc1cc(C)n(CC(=O)Nc2ccc(N3CCOCC3)cc2)c(=O)c1C#N	i	i	-7	2.4	i	i	.	.	.
Cc1ccc(S(=O)(=O)N2CCN(C(=O)COC(=O)c3ccc(O)cc3)CC2)c(C)c1	i	i	-9	-0.32	i	i	.	.	.
SMILES	KCNK9 inh	KCNQ1 block	hERG protect	Kir21 block	KCNQ1 act	KCNK3 block	KCNK9 block conf	Kir21 sel	KCNK9 uninduced
CCOC(=O)[C@H]1[C@H]2COc3ccc(OC)cc3[C@@H]2N2C(=O)[C@H](C)NC(=O)[C@@]12C	.	.	.	.	.	i	.	.	.
COc1ccc(C(=O)N(Cc2nc(-c3ccc(C)cc3)no2)C2CCCCC2)cc1OC	i	i	-1	-1.5	i	i	i	i	i
CC(=O)NCc1ccc(C(=O)CN2C(=O)NC3(CCCCC3C)C2=O)s1 (stereo unspecified)	.	.	.	.	.	i	.	.	.
COc1ccc(CNC(=O)CN(Cc2ccco2)C(=O)CNS(=O)(=O)c2ccc(F)cc2)cc1	i	i	-5	0.04	i	i	.	.	.
N#C/C(=C\c1coc2ccccc2c1=O)C(N)=S	i	i	-16	0.13	i	i	.	.	.
CCc1ccc(-c2nn(-c3ccccc3)cc2C2SCC(=O)N2Cc2ccco2)cc1 (stereo unspecified)	i	i	-10	0.03	i	i	i	i	i
COc1cc(CNc2ccc(O)cc2)cc(Br)c1OCc1ccccc1	i	i	-22	-0.52	i	i	.	.	.
CC(C)(C)c1ccc(CN(Cc2ccco2)Cc2nnnn2C2CCCC2)cc1	-14*	6*	-24	-0.16	i	i	62%*	i	49%*
C/C(=N\NC(=S)NCc1ccccc1)c1ccc(C(C)(C)C)cc1	i	i	-10	0.46	i	i	i	i	i
N#Cc1nc(Cc2cccc3ccccc23)oc1NCc1ccco1	-11*	i	-11	-3	i	i	40%*	i	38%*
